Data set [1] in a line: Dynamic light scattering. It counts as physicochemical. The settings on record: 750 μM in 1X PBS. The method in brief: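 Test compound dissolved in 1X PBS (pH 7.2), pre-filtered, and read at 22 °C with a 25 mW, 750 nm laser and a 90° detector. Detergent runs added 0.01% Triton-X 100. Each sample got ten repeat measurements, filtered on sum of squares and baseline error. Hr was derived by regularization from the autocorrelation decay. Intensity (kcps) is the mean of three or more measurements, compared with buffer.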

For data set [2], the target named is 5′-FAM-CCG-(CUG)10-CGG-3′ RNA (Seq. A). Briefly: Fluorescence titration. It counts as binding. The settings on record: FT.
In data set [3] the target is HIV-1 frameshift stimulatory sequence (FSS) RNA hairpin (Seq. F). Briefly: Fluorescence titration. It counts as binding. The settings on record: FT.
Data set [4] relates to (CUG)109 RNA – MBNL1 protein interaction. The data set can be described thus: Enzyme Fragment Complementation. The settings on record: EFC assay, immobilized (CUG)109 RNA, PL-MBNL1. It counts as biochemical.

Bounds are passed on as bounds.

Take `Nc1c(/N=N/c2ccc(-c3ccc(/N=N/c4cc(S(=O)(=O)O)c5ccccc5c4N)cc3)cc2)cc(S(=O)(=O)O)c2ccccc12` [Congo Red]: the entries for the “Hr (hydrodynamic radius)” value in data set [1] (pH 7.2) and in data set [1] (pH 7.2 + Triton-X 100 (0.01%)) were 69.25 nm and 40.72 nm, respectively. Moreover, the Intensity in data set [1] (pH 7.2) turned out to be 242±10 kcps; in data set [1] (pH 7.2 + Triton-X 100 (0.01%)), 190±24 kcps.
As usually defined, the Kd is a measure of binding affinity in units of concentration. (Quin-Cys-Pro-Phe)2 [Compound 5-5]: the values for the Kd in data set [2] and in data set [3] were greater than 40000 nM and 350 ± 110 nM, respectively. In addition, the “Inhibitory effect on (CUG)n – MBNL1 interaction” value in data set [4] is “do not show any inhibitory effect”.

Values taken from publication PMC2645920 (Journal of the American Chemical Society, 2008).
